Source: ChEMBL document CHEMBL5724801, “EUbOPEN Chemogenomics Library - Multiplex” (2024)
“And” between values parts separate entries of the source, which are not always exact repeats. Equal values may be shown once.

System: HEK-293T
Experiment: Multiplex assay against HEK293T
Type: toxicity, cell-based
Conditions: human
In short: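 Compound was added to live cells that had been stained at seeding with Hoechst33342, BioTracker Green Microtubule Cytoskeleton Dye, MitoTracker Red and Annexin V Alexa Fluor 680, and imaging followed on a CQ1 microscope at 37°C and 5% CO2. CellPathfinder machine-learning gating divided cells into Hoechst high-intensity objects or normal cells, normal cells into healthy, pyknosed or fragmented nuclei, and pyknosed cells into mitotic or apoptotic. Tubulin, mitochondrial-mass and membrane-permeability phenotypes are per cents of healthy-nucleus cells.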

[1] = 12 h, 1 µM, compound concentration 1 uM
[2] = 12 h, 10 µM, compound concentration 10 uM
[3] = 24 h, 1 µM, compound concentration 1 uM
[4] = 24 h, 10 µM, compound concentration 10 uM
[5] = 48 h, 1 µM, compound concentration 1 uM
[6] = 48 h, 10 µM, compound concentration 10 uM

CCn1c(-c2ccncc2)cc2c1CCNC2=O
Population Apoptotic (%) [1]: 15.09% and 7.09% | Population Fragmented Nuclei (%) [1]: 1.92% and 1.82% | Population Hoechst High Intensity Objects (%) [1]: 0.95% and 0% | Population Membrane Permeable-Phenotype (%) [1]: 2.72% and 0% | Population Mitochondria Different-Phenotype (%) [1]: 35.37% and 23.81% | Population Mitotic Cells (%) [1]: 84.91% and 92.91% | Population Normal (%) [1]: 99.05% and 100% | Population Pyknosed Nuclei (%) [1]: 50.96% and 85.45% | Population Tubulin-Different-Phenotype (%) [1]: 7.48% and 14.29% | Total Cell Count [1]: 315 and 165 | Population Apoptotic (%) [2]: 15.05% and 13.74% | Population Fragmented Nuclei (%) [2]: 0.77% and 4.17% | Population Hoechst High Intensity Objects (%) [2]: 0% | Population Membrane Permeable-Phenotype (%) [2]: 0% and 14.29% | Population Mitochondria Different-Phenotype (%) [2]: 31.51% and 14.29% | Population Mitotic Cells (%) [2]: 84.95% and 86.26% | Population Normal (%) [2]: 100% | Population Pyknosed Nuclei (%) [2]: 71.26% and 90.97% | Population Tubulin-Different-Phenotype (%) [2]: 5.48% and 14.29% | Total Cell Count [2]: 261 and 144 | Population Apoptotic (%) [3]: 31.73% and 15.24% | Population Fragmented Nuclei (%) [3]: 2.16% and 2.84% | Population Hoechst High Intensity Objects (%) [3]: 0.27% and 0% | Population Membrane Permeable-Phenotype (%) [3]: 1.16% and 6.25% | Population Mitochondria Different-Phenotype (%) [3]: 23.17% and 18.75% | Population Mitotic Cells (%) [3]: 68.27% and 84.76% | Population Normal (%) [3]: 99.73% and 100% | Population Pyknosed Nuclei (%) [3]: 28.03% and 74.47% | Population Tubulin-Different-Phenotype (%) [3]: 32.43% and 18.75% | Total Cell Count [3]: 372 and 141 | Population Apoptotic (%) [4]: 46.45% and 34.13% | Population Fragmented Nuclei (%) [4]: 1.6% and 3.57% | Population Hoechst High Intensity Objects (%) [4]: 0% | Population Membrane Permeable-Phenotype (%) [4]: 0% | Population Mitochondria Different-Phenotype (%) [4]: 30.77% and 44.44% | Population Mitotic Cells (%) [4]: 53.55% and 65.87% | Population Normal (%) [4]: 100% | Population Pyknosed Nuclei (%) [4]: 62% and 90% | Total Cell Count [4]: 250 and 140 | Population Apoptotic (%) [5]: 33.96% and 24.19% | Population Fragmented Nuclei (%) [5]: 5.74% and 0% | Population Healthy Nuclei (%) [5]: 80.42% and 45.61% | Population Hoechst High Intensity Objects (%) [5]: 0.78% and 0.87% | Population Membrane Permeable-Phenotype (%) [5]: 2.6% and 0% | Population Mitochondria Different-Phenotype (%) [5]: 61.36% and 40.38% | Population Mitotic Cells (%) [5]: 66.04% and 75.81% | Population Normal (%) [5]: 99.22% and 99.13% | Population Apoptotic (%) [6]: 66.43% and 44.74% | Population Fragmented Nuclei (%) [6]: 1.61% and 5.88% | Population Hoechst High Intensity Objects (%) [6]: 0% | Population Membrane Permeable-Phenotype (%) [6]: 0% | Population Mitochondria Different-Phenotype (%) [6]: 82.35% and 78.57% | Population Mitotic Cells (%) [6]: 33.57% and 55.26% | Population Normal (%) [6]: 100% | Population Pyknosed Nuclei (%) [6]: 57.43% and 83.82% | Total Cell Count [6]: 249 and 136

O=C(O)C(F)(F)F.O=C1NC(=O)/C(=C/c2c[nH]c(=O)c(-c3ccc(N4CCNCC4)nc3)c2)S1
Population Apoptotic (%) [1]: 11.41% and 11.65% | Population Fragmented Nuclei (%) [1]: 1.85% and 6.98% | Population Hoechst High Intensity Objects (%) [1]: 0% | Population Mitotic Cells (%) [1]: 88.59% and 88.35% | Population Normal (%) [1]: 100% | Population Pyknosed Nuclei (%) [1]: 39.31% and 79.84% | Total Cell Count [1]: 379 and 129 | Population Apoptotic (%) [2]: 6.85% and 12.69% | Population Fragmented Nuclei (%) [2]: 2.2% and 4.57% | Population Healthy Nuclei (%) [2]: 57.69% and 27.41% | Population Hoechst High Intensity Objects (%) [2]: 0.27% and 0% | Population Membrane Permeable-Phenotype (%) [2]: 0.95% and 0% | Population Mitotic Cells (%) [2]: 93.15% and 87.31% | Population Normal (%) [2]: 99.73% and 100% | Population Pyknosed Nuclei (%) [2]: 40.11% and 68.02% | Total Cell Count [2]: 365 and 197 | Population Apoptotic (%) [3]: 17.05% and 22.22% | Population Fragmented Nuclei (%) [3]: 1.89% and 2.88% | Population Healthy Nuclei (%) [3]: 75.95% and 25.9% | Population Hoechst High Intensity Objects (%) [3]: 0.17% and 0% | Population Membrane Permeable-Phenotype (%) [3]: 1.13% and 0% | Population Mitochondria Different-Phenotype (%) [3]: 18.1% and 11.11% | Population Mitotic Cells (%) [3]: 82.95% and 77.78% | Population Normal (%) [3]: 99.83% and 100% | Population Apoptotic (%) [4]: 8.74% and 7.63% | Population Fragmented Nuclei (%) [4]: 1.47% and 3.95% | Population Healthy Nuclei (%) [4]: 81.67% and 49.41% | Population Hoechst High Intensity Objects (%) [4]: 0.16% and 0.39% | Population Membrane Permeable-Phenotype (%) [4]: 1% and 0.8% | Population Mitochondria Different-Phenotype (%) [4]: 11.22% and 10.4% | Population Mitotic Cells (%) [4]: 91.26% and 92.37% | Population Normal (%) [4]: 99.84% and 99.61% | Population Pyknosed Nuclei (%) [4]: 16.86% and 46.64% | Population Tubulin-Different-Phenotype (%) [4]: 10.02% and 1.6% | Total Cell Count [4]: 612 and 254 | Population Apoptotic (%) [5]: 6.45% and 15.87% | Population Fragmented Nuclei (%) [5]: 2.67% and 3.98% | Population Healthy Nuclei (%) [5]: 86.14% and 60.23% | Population Hoechst High Intensity Objects (%) [5]: 0.07% and 0% | Population Membrane Permeable-Phenotype (%) [5]: 4.02% and 0.94% | Population Mitochondria Different-Phenotype (%) [5]: 12.07% and 19.81% | Population Mitotic Cells (%) [5]: 93.55% and 84.13% | Population Normal (%) [5]: 99.93% and 100% | Population Apoptotic (%) [6]: 7.41% and 20.63% | Population Fragmented Nuclei (%) [6]: 4.01% and 2.52% | Population Healthy Nuclei (%) [6]: 88.47% and 81.61% | Population Hoechst High Intensity Objects (%) [6]: 0% and 0.5% | Population Membrane Permeable-Phenotype (%) [6]: 6.36% and 2.78% | Population Mitochondria Different-Phenotype (%) [6]: 6.55% and 12.04% | Population Mitotic Cells (%) [6]: 92.59% and 79.37% | Population Normal (%) [6]: 100% and 99.5% | Population Pyknosed Nuclei (%) [6]: 7.52% and 15.87%

O=C1NC(NC23CC4CC(CC(C4)C2)C3)=N/C1=C\c1ccc2ncsc2c1
Population Apoptotic (%) [1]: 29.13% and 49.03% | Population Fragmented Nuclei (%) [1]: 8.91% and 6.01% | Population Hoechst High Intensity Objects (%) [1]: 6.05% and 0.54% | Population Membrane Permeable-Phenotype (%) [1]: 1.75% and 0% | Population Mitochondria Different-Phenotype (%) [1]: 15.79% and 5.88% | Population Mitotic Cells (%) [1]: 70.87% and 50.97% | Population Normal (%) [1]: 93.95% and 99.46% | Population Pyknosed Nuclei (%) [1]: 62.87% and 84.7% | Population Tubulin-Different-Phenotype (%) [1]: 17.54% and 23.53% | Total Cell Count [1]: 215 and 184 | Population Apoptotic (%) [2]: 29.21% and 56.72% | Population Fragmented Nuclei (%) [2]: 84.08% and 93.38% | Population Healthy Nuclei (%) [2]: 3.91% and 2.86% | Population Hoechst High Intensity Objects (%) [2]: 21.42% and 7.86% | Population Membrane Permeable-Phenotype (%) [2]: 0% | Population Mitochondria Different-Phenotype (%) [2]: 0% | Population Mitotic Cells (%) [2]: 70.79% and 43.28% | Population Normal (%) [2]: 78.58% and 92.14% | Population Pyknosed Nuclei (%) [2]: 12.01% and 3.76% | Population Tubulin-Different-Phenotype (%) [2]: 0% | Total Cell Count [2]: 943 and 1934 | Population Apoptotic (%) [3]: 59.35% and 52.46% | Population Fragmented Nuclei (%) [3]: 10.75% and 5.21% | Population Healthy Nuclei (%) [3]: 23.12% and 8.06% | Population Hoechst High Intensity Objects (%) [3]: 4.62% and 0% | Population Membrane Permeable-Phenotype (%) [3]: 6.98% and 5.88% | Population Mitochondria Different-Phenotype (%) [3]: 4.65% and 0% | Population Mitotic Cells (%) [3]: 40.65% and 47.54% | Population Normal (%) [3]: 95.38% and 100% | Population Pyknosed Nuclei (%) [3]: 66.13% and 86.73% | Population Tubulin-Different-Phenotype (%) [3]: 16.28% and 11.76% | Total Cell Count [3]: 195 and 211 | Population Apoptotic (%) [4]: 30% and 40.21% | Population Fragmented Nuclei (%) [4]: 85.18% and 91.28% | Population Healthy Nuclei (%) [4]: 4.04% and 1.95% | Population Hoechst High Intensity Objects (%) [4]: 21.4% and 9.41% | Population Membrane Permeable-Phenotype (%) [4]: 3.33% and 0% | Population Mitochondria Different-Phenotype (%) [4]: 0% | Population Mitotic Cells (%) [4]: 70% and 59.79% | Population Normal (%) [4]: 78.6% and 90.59% | Population Pyknosed Nuclei (%) [4]: 10.78% and 6.76% | Population Tubulin-Different-Phenotype (%) [4]: 0% and 3.57% | Total Cell Count [4]: 944 and 1583 | Population Apoptotic (%) [5]: 47.65% and 48.67% | Population Fragmented Nuclei (%) [5]: 14.23% and 10.83% | Population Healthy Nuclei (%) [5]: 14.64% and 17.2% | Population Hoechst High Intensity Objects (%) [5]: 2.85% and 0.63% | Population Membrane Permeable-Phenotype (%) [5]: 0% and 3.7% | Population Mitochondria Different-Phenotype (%) [5]: 40% and 33.33% | Population Mitotic Cells (%) [5]: 52.35% and 51.33% | Population Normal (%) [5]: 97.15% and 99.37% | Population Pyknosed Nuclei (%) [5]: 71.13% and 71.97% | Population Tubulin-Different-Phenotype (%) [5]: 25.71% and 48.15% | Total Cell Count [5]: 246 and 158 | Population Apoptotic (%) [6]: 35.64% and 60.49% | Population Fragmented Nuclei (%) [6]: 84.47% and 93.33% | Population Healthy Nuclei (%) [6]: 3.18% and 1.42% | Population Hoechst High Intensity Objects (%) [6]: 23.26% and 9.23% | Population Membrane Permeable-Phenotype (%) [6]: 0% | Population Mitochondria Different-Phenotype (%) [6]: 0% | Population Mitotic Cells (%) [6]: 64.36% and 39.51% | Population Normal (%) [6]: 76.74% and 90.77% | Population Pyknosed Nuclei (%) [6]: 12.35% and 5.25% | Population Tubulin-Different-Phenotype (%) [6]: 0% | Total Cell Count [6]: 1066 and 1701
